Series [1] relates to Rattus norvegicus. Put plainly: Antialzheimer activity in Sprague-Dawley rat assessed as amyloid beta 38 level in brain at 10 mg/kg, po at 7 hrs by ELISA relative to control. The format is functional. The method, boiled down: (§1)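 Male Sprague-Dawley rats (180-220 g), fasted overnight, were given 10 mg/kg by gastric intubation as a 5 mg/mL suspension in 0.5% methocellulose. At 2, 4, 7 and 25 h, 50 μL CSF was taken from the cisterna magna under isoflurane, then brain was collected. Aβ37/38/40/42 were measured by MesoScale Discovery sandwich immunoassays. Results are mean % change versus T = 0 h, n = 5.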

For series [2], the system named is Rattus norvegicus. Put plainly: Antialzheimer activity in Sprague-Dawley rat assessed as amyloid beta 37 level in CSF at 10 mg/kg, po at 25 hrs by ELISA relative to control. In kind it is functional. The method, boiled down: as §1
The subject of series [3] is Rattus norvegicus. Put plainly: Antialzheimer activity in Sprague-Dawley rat assessed as amyloid beta 37 level in brain at 10 mg/kg, po at 25 hrs by ELISA relative to control. In kind it is functional. In short, it runs like this:
as §1

The subject of series [4] is Rattus norvegicus. Put plainly: Antialzheimer activity in Sprague-Dawley rat assessed as amyloid beta 37 level in brain at 10 mg/kg, po at 7 hrs by ELISA relative to control. The format is functional. In short, it runs like this:
as §1

A short description of series [5]: Oral bioavailability in CD1 Swiss mouse at 10 mg/kg. The format is ADME, organism-based. The conditions noted are these: in vivo.
Series [6] is described as follows: Drug uptake in CD1 mouse brain at 30 mg/kg, po at 8 hrs by LC-MS/MS analysis. In kind it is ADME, organism-based. More on the design: dose 30 mg/kg, route oral. The conditions noted are these: read-out: Drug uptake. In short, it runs like this: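 Overnight-fasted male CD1 mice received one oral dose (10 or 30 mg/kg) in 20% Captisol. After sacrifice, the left brain hemisphere was stored at −18 °C. Compound level was quantified by a qualified LC-MS/MS method, alongside EDTA plasma spun at 1900g, 4 °C. n = 4 per time point.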

A short description of series [7]: Plasma concentration in CD1 mouse at 10 mg/kg, po at 4 hrs by LC-MS/MS analysis. In kind it is ADME, organism-based. More on the design: dose 10 mg/kg, route oral.
Series [8] deals with Mus musculus. Put plainly: Antialzheimer activity in CD1 mouse assessed as amyloid beta 42 level in brain at 30 mg/kg, po at 24 hrs by ELISA relative to control. In kind it is functional. In short, it runs like this:
(§2)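 Male CD1 SPF mice, fasted overnight, got a single oral dose of 10 or 30 mg/kg. At each time point the right brain hemisphere was homogenized in 0.4% DEA/50 mM NaCl with protease inhibitors and spun at 221300g for 50 min. The supernatant was neutralized with Tris-HCl pH 6.8. Aβ38 or Aβ42 was read by sandwich ELISA with a fluorogenic peroxidase substrate (ex 320/em 420 nm). Results are mean % change versus T = 0 h, n = 4.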

Series [9] relates to Mus musculus. Put plainly: Antialzheimer activity in CD1 mouse assessed as amyloid beta 38 level in brain at 30 mg/kg, po at 24 hrs by ELISA relative to control. The format is functional. The method, boiled down:
as §2

In series [10] the target is T1, Neuromedin-K receptor (Homo sapiens) (UniProt P29371).
T1 sequence (whole entry): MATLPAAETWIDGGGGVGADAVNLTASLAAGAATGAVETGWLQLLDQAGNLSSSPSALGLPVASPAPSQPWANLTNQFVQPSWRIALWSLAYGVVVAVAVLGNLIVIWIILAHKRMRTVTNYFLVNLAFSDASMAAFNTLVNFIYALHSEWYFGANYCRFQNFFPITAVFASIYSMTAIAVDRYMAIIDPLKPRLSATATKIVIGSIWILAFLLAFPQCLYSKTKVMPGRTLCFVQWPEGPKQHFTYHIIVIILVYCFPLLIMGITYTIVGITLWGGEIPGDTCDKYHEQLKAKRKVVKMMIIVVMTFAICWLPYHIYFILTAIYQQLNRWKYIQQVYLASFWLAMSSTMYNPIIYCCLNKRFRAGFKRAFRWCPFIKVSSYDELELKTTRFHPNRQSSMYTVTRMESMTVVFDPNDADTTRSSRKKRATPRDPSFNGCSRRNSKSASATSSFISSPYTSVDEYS
Put plainly: Inhibition of NK3 receptor at 10 uM.

The target in a further series is T2, Cytochrome P450 1A2 (Homo sapiens, UniProt P05177).
T2 sequence (P05177 whole entry): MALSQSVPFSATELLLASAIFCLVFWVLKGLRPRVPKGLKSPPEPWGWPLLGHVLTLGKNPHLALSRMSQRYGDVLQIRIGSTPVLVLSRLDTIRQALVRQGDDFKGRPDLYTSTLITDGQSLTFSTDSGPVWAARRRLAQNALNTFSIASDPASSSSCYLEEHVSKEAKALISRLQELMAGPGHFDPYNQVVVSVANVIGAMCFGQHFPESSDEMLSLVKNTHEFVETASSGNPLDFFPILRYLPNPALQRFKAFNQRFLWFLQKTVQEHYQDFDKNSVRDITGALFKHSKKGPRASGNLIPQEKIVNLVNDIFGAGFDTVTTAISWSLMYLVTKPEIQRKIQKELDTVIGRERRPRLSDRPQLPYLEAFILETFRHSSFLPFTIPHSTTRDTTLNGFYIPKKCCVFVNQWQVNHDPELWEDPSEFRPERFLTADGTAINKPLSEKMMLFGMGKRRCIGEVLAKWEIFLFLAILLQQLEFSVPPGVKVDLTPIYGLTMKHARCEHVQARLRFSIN
Put plainly: Inhibition of CYP1A2 in human liver microsomes using phenacetin as substrate. The format is ADME, Microsome.

Series [11] concerns the target Voltage-gated inwardly rectifying potassium channel KCNH2 (Homo sapiens, UniProt Q12809). Put plainly: Displacement of [3H]dofetilide to human ERG expressed in HEK293 cells. The format is cell-based.
Another series relates to Liver microsomes. Put plainly: Drug metabolism in human liver microsome assessed as reactive metabolite formation by cyanide-trapping assay. In kind it is ADME.
Series [12] can be described thus: Drug uptake in Sprague-Dawley rat brain at 10 mg/kg, po at 2 hrs by LC-MS/MS analysis. The format is ADME, organism-based. More on the design: dose 10 mg/kg, route oral. The conditions noted are these: read-out: Drug uptake. In short, it runs like this: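 Overnight-fasted male Sprague–Dawley rats (180–220 g) were dosed 10 mg/kg by gastric intubation of a 5 mg/mL suspension in 0.5% methocellulose. Rats were anesthetized with isoflurane, CSF was taken from the cisterna magna, then they were decapitated. Brain compound levels were measured as in the mouse assay. n = 5.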

Series [13] can be described thus: Plasma concentration in Sprague-Dawley rat at 10 mg/kg, po at 4 hrs by LC-MS/MS analysis. In kind it is ADME, organism-based. More on the design: dose 10 mg/kg, route oral. In short, it runs like this:
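Overnight-fasted male Sprague-Dawley rats (180–220 g) were given 10 mg/kg by gastric intubation of a 5 mg/mL suspension in 0.5% methocellulose. Blood was collected after decapitation at 2, 4, 7 and 25 h under isoflurane anaesthesia. Plasma compound was measured as in the mouse assay, n = 5.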

For series [14], the system named is Rattus norvegicus. Put plainly: Antialzheimer activity in Sprague-Dawley rat assessed as amyloid beta 40 level in CSF at 10 mg/kg, po at 7 hrs by ELISA relative to control. The format is functional. The method, boiled down: as §1
In series [15] the test system is Rattus norvegicus. Put plainly: Antialzheimer activity in Sprague-Dawley rat assessed as amyloid beta 40 level in brain at 10 mg/kg, po at 2 hrs by ELISA relative to control. The format is functional. In short, it runs like this:
as §1

Series [16] is described as follows: Thermodynamic solubility in 0.01N HCl. The conditions noted are these: read-out: Therm_solubility.
The test system of a further series is Canis familiaris. Put plainly: Antialzheimer activity in beagle dog assessed as amyloid beta 40 level in cerebrospinal fluid at 20 mg/kg, po at 24 hrs by ELISA relative to control.

In brackets after ≈: the same amount, converted by molar mass.

Voltage-gated inwardly rectifying potassium channel KCNH2, sequence (Q12809 whole entry): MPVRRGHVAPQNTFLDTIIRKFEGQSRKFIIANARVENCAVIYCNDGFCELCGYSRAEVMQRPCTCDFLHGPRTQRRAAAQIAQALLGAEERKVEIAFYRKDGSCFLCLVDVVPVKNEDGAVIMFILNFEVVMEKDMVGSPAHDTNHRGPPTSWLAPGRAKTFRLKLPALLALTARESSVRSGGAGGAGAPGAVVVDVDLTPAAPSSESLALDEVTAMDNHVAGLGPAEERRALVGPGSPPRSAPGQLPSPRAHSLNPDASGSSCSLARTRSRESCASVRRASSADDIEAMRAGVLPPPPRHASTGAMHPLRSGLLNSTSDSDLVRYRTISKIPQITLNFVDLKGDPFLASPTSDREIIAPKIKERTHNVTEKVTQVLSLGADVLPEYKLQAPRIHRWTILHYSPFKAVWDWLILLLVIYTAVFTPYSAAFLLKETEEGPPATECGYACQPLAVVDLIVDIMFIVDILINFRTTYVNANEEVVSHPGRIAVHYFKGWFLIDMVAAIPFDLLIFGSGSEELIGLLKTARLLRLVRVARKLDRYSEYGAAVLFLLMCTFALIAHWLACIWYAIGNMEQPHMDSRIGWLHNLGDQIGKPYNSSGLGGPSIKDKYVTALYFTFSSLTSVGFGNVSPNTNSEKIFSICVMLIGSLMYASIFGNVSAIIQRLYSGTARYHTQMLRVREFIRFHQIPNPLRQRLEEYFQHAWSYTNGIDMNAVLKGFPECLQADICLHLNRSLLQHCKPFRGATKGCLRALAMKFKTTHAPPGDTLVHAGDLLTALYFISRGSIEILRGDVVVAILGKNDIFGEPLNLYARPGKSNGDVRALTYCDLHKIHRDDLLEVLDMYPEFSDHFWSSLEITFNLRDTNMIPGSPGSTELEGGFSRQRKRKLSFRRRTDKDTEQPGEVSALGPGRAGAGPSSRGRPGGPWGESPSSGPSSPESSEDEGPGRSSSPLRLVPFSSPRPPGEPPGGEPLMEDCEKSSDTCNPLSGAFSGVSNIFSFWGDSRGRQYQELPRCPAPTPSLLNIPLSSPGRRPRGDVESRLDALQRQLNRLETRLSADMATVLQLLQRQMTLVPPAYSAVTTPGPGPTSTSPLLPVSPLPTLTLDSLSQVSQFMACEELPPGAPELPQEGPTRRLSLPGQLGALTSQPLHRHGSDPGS

For the compound `COc1nc(Nc2cccc3c2nc(-c2ccc(F)cc2)n3C)ccc1-n1cnc(C)c1`, the Activity in the series with Rattus norvegicus [1] came out at 127%; in the series on Rattus norvegicus [2], 124%; with Rattus norvegicus [3], 128%; with Rattus norvegicus [4], 620%; in the series with Mus musculus [8], 77%; in the series with Mus musculus [9], 101%. For the same compound, the Activity worked out at 56% in the series on Rattus norvegicus [14], 77% in the series on Rattus norvegicus [15] and 113% in the series on Canis familiaris. In addition, in series [5], the bioavailability was found to be 100%. The concentration at 8 h in [6] is 12 µM. Besides, the concentration at 4 h in [7] was determined as 5.3 µM; in series [13] it was 4.4 µM. In series [10], this compound showed an inhibition of 71%. Moreover, the results for the IC50 (against Cytochrome P450 1A2; in series [11]) were above 30 µM and 8.5 µM, respectively. Also, in the series with Liver microsomes, the Drug metabolism entry is reported as “Not Active”. For the same compound, in [12], the concentration at 2 h turned out to be 2.5 µM. Besides, the solubility thermodynamic in series [16] was 1170 µg/mL (≈ 2730 µM).

Values taken from ChEMBL document CHEMBL2176900, “Design and synthesis of a novel series of bicyclic heterocycles as potent γ-secretase modulators” (J Med Chem, 2012).
